In ChEMBL document CHEMBL1158182, “Antifungal activity of chalcones: a mechanistic study using various yeast strains” (Eur J Med Chem, 2008):

What was measured:
Type in all cases: functional
Ogataea angusta [1] = experiment: Antifungal activity against Hansenula polymorpha R3 with rgh3 genotype by agar dilution method
How it was run: (§1)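 H. polymorpha strains were tested by agar dilution on rich YPD agar at 37 °C. Compound stocks in 96% EtOH were mixed into the medium to give […]. Cells were suspended in water, serially diluted to 10^9, 10^7, 10^5 and 10^3 cells/ml, and applied to the agar with a metal replicator. MIC was read from growth.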

Ogataea angusta [2] = experiment: Antifungal activity against Hansenula polymorpha D22 with arg1/arg1 ade1/ADE1 leu2/leu2 URA3/ura3 CYS1/cys1 genotype by agar dilution method; how it was run: as §1
Ogataea angusta [3] = experiment: Antifungal activity against Hansenula polymorpha CRD2 with leu2 CDR2 genotype by agar dilution method; how it was run: as §1
Ogataea angusta [4] = experiment: Antifungal activity against Hansenula polymorpha MC1 with met2 cys1 genotype by agar dilution method; how it was run: as §1
Saccharomyces cerevisiae [5] = experiment: Antifungal activity against haploid Saccharomyces cerevisiae 2180 by agar dilution method
How it was run: (§2)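 S. cerevisiae and K. lactis strains were tested by agar dilution on rich YPD agar at 30 °C. Compound stocks in 96% EtOH were added to the medium to give […]. Cells were suspended in water, serially diluted to 10^9–10^3 cells/ml, and plated with a metal replicator. MIC was read from growth.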

Saccharomyces cerevisiae [6] = experiment: Antifungal activity against haploid Saccharomyces cerevisiae 1S by agar dilution method; how it was run: as §2
Kluyveromyces lactis [7] = experiment: Antifungal activity against Kluyveromyces lactis 1-6A with MATalpha uraA lys arg genotype by agar dilution method; how it was run: as §2
Kluyveromyces lactis [8] = experiment: Antifungal activity against Kluyveromyces lactis 2-18B with MATalpha metA1 ura3 leu2 genotype by agar dilution method; how it was run: as §2
Ogataea angusta [9] = experiment: Antifungal activity against Hansenula polymorpha M4 with met4 genotype by agar dilution method; how it was run: as §1
Ogataea angusta [10] = experiment: Antifungal activity against Hansenula polymorpha AU05 with ade3 ura3 genotype by agar dilution method; how it was run: as §1
Ogataea angusta [11] = experiment: Antifungal activity against Hansenula polymorpha 2a with arg1 leu2 ura3 cys1 genotype by agar dilution method; how it was run: as §1
Saccharomyces cerevisiae [12] = experiment: Antifungal activity against haploid Saccharomyces cerevisiae 1169 by agar dilution method; how it was run: as §2
Saccharomyces cerevisiae [13] = experiment: Antifungal activity against haploid Saccharomyces cerevisiae YSH1170 by agar dilution method; how it was run: as §2
Ogataea angusta [14] = experiment: Antifungal activity against Hansenula polymorpha CD3 with ade1 leu2 cds3 genotype by agar dilution method; how it was run: as §1
Saccharomyces cerevisiae [15] = experiment: Antifungal activity against haploid Saccharomyces cerevisiae FY4 by agar dilution method; how it was run: as §2
Kluyveromyces lactis [16] = experiment: Antifungal activity against Kluyveromyces lactis 2-19B with MATalpha ura lys arg genotype by agar dilution method; how it was run: as §2
Ogataea angusta [17] = experiment: Antifungal activity against Hansenula polymorpha WT2 with ade1 met6 genotype by agar dilution method; how it was run: as §1
Ogataea angusta [18] = experiment: Antifungal activity against Hansenula polymorpha WT1 with ade1 ura3 genotype by agar dilution method; how it was run: as §1
Saccharomyces cerevisiae [19] = experiment: Antifungal activity against haploid Saccharomyces cerevisiae Sigma 1278b by agar dilution method; how it was run: as §2
Ogataea angusta [20] = experiment: Antifungal activity against Hansenula polymorpha CD2 with ade1 leu2 cds2 genotype by agar dilution method; how it was run: as §1
Saccharomyces cerevisiae [21] = experiment: Antifungal activity against diploid Saccharomyces cerevisiae 29a by agar dilution method; how it was run: as §2
Ogataea angusta [22] = experiment: Antifungal activity against Hansenula polymorpha CD1 with ade1 leu2 cds1 genotype by agar dilution method; how it was run: as §1
Saccharomyces cerevisiae [23] = experiment: Antifungal activity against haploid Saccharomyces cerevisiae YSH1171 by agar dilution method; how it was run: as §2
Saccharomyces cerevisiae [24] = experiment: Antifungal activity against haploid Saccharomyces cerevisiae 10560-6B by agar dilution method; how it was run: as §2
Ogataea angusta [25] = experiment: Antifungal activity against Hansenula polymorpha AS1 with arg1 gsh2delta genotype by agar dilution method; how it was run: as §1
Ogataea angusta [26] = experiment: Antifungal activity against Hansenula polymorpha M2 with met2 genotype by agar dilution method; how it was run: as §1
Ogataea angusta [27] = experiment: Antifungal activity against Hansenula polymorpha 2b with arg1 ade1 leu2 genotype by agar dilution method; how it was run: as §1
Saccharomyces cerevisiae [28] = experiment: Antifungal activity against diploid Saccharomyces cerevisiae 1a by agar dilution method; how it was run: as §2

Measured: MIC

COc1ccc(/C=C/C(=O)c2ccc(Cl)cc2)cc1O
> 40 µg/mL: all assays above

O=C(/C=C/c1ccccc1)c1ccc(Cl)cc1
> 40 µg/mL: all assays above
